In ChEMBL document CHEMBL1123645, “Phenylephrine derivatives as leukotriene D4 antagonists” (J Med Chem, 1987):
Activity calls are given as the source filed them. The rule behind the calls is not given here.

How the values were obtained:
Cavia porcellus [1] = assay: Inhibition of LTD4 (leukotriene) induced bronchospasm in the guinea pig when administered intraduodenally (50 mg/kg); Not active; assay type: functional, organism-based
Procedure, shortened: (§1)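 Guinea pig bronchoconstriction induced by LTD4 or by ovalbumin. Antagonist was given intraduodenally 10 min before the agonist. […] Single-dose lines give percent inhibition at the stated id dose.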

Cavia porcellus [2] = assay: Inhibition of LTD4 (leukotriene) induced bronchospasm in the guinea pig when administered intraduodenally at 25 mg/kg
Cavia porcellus [3] = assay: Inhibition of LTD4 (leukotriene) induced bronchospasm in the guinea pig when administered intraduodenally (50 mg/kg)
[4] = target: Cysteinyl leukotriene receptor (Homo sapiens) (UniProt Q9Y271+Q9NS75); assay: Inhibition of Ovalbumin (OA) induced bronchospasm in the guinea pig when administered intraduodenally (50 mg/kg); assay type: functional, organism-based; conditions: Cavia porcellus; target entry is the homologue from another species; procedure, shortened: as §1
Cavia porcellus [5] = assay: Inhibition of LTD4 (leukotriene) induced bronchospasm in the guinea pig when administered intraduodenally (50 mg/kg); assay type: functional; procedure, shortened: as §1
Cavia porcellus [6] = assay: Inhibition of Ovalbumin (OA) induced bronchospasm in the guinea pig when administered intraduodenally at 25 mg/kg; assay type: functional; conditions: route intraduodenal; procedure, shortened: as §1
Cavia porcellus [7] = assay: Inhibition of LTD4 (leukotriene) induced bronchospasm in the guinea pig when administered perorally (25 mg/kg), A minus(-)number indicates potentiation.; NA means not active; assay type: functional, organism-based
Procedure, shortened: (§2)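 Guinea pig bronchoconstriction induced by LTD4 or by ovalbumin. Antagonist was dosed orally to awake animals 120 min before the agonist, which is 95 min before anesthetic. […] Single-dose lines give percent inhibition at the stated oral dose.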

Cavia porcellus [8] = assay: Inhibition of Ovalbumin (OA) induced bronchospasm in the guinea pig when administered perorally (50 mg/kg); assay type: functional; procedure, shortened: as §2
Cavia porcellus [9] = assay: Inhibition of LTD4 (leukotriene) induced bronchospasm in the guinea pig when administered perorally (50 mg/kg)
Cavia porcellus [10] = assay: Inhibition of Ovalbumin (OA) induced bronchospasm in the guinea pig when administered intraduodenally (50 mg/kg); NA means not active; assay type: functional, organism-based; procedure, shortened: as §1
Cavia porcellus [11] = assay: Inhibition of Ovalbumin (OA) induced bronchospasm in the guinea pig when administered perorally (50 mg/kg); NA means not active,<10%inhibition; assay type: functional, organism-based; procedure, shortened: as §2
Cavia porcellus [12] = assay: Antagonist activity was determined by the ability to inhibit of ovalbumin induced bronchospasm when administered per orally; assay type: functional; conditions: po; procedure, shortened: as §2
[13] = target: Cyclooxygenase (Rattus norvegicus); assay: Ability to inhibit Prostaglandin G/H synthase in rat
Cavia porcellus [14] = assay: Antagonist activity was determined by the ability to inhibit of LTD4 (leukotriene D4) induced bronchospasm when administered per orally; assay type: functional; conditions: po; procedure, shortened: as §2
Cavia porcellus [15] = assay: Antagonist activity was determined by the ability to inhibit of ovalbumin induced bronchospasm when administered intraduodenally; assay type: functional; conditions: intraduodenal; procedure, shortened: as §1
Cavia porcellus [16] = assay: Antagonist activity was determined by the ability to inhibit of LTD4 (leukotriene D4) induced bronchospasm when administered intraduodenally; assay type: functional; conditions: intraduodenal; procedure, shortened: as §1
Cavia porcellus [17] = assay: Relative inhibitory potency against ovalbumin induced bronchospasm when administered per orally; assay type: functional
Cavia porcellus [18] = assay: Relative inhibitory potency against LTD4 (leukotriene D4) induced bronchospasm when administered intraduodenally; assay type: functional
Cavia porcellus [19] = organism: Cavia porcellus; assay: relative potency antagonist on LTD4-induced contraction of isolated guinea pig; assay type: functional
Procedure, shortened: (§3)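 Guinea pig tracheal spirals stretched to near-optimal length and equilibrated 1.5 h, washed every 15 min. Indomethacin (5 μM) was present in all tissues. Cumulative LTD4 dose-response curves were recorded isometrically via force transducers. Paired proximal/distal strips from one animal got solvent control or drug. Values are negative log, mean ± SEM, and were compared by Student's t test.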

Cavia porcellus [20] = assay: Relative inhibitory potency against ovalbumin induced bronchospasm when administered intraduodenally; assay type: functional
Cavia porcellus [21] = assay: Relative inhibitory potency against LTD4 (leukotriene D4) induced bronchospasm when administered per orally; assay type: functional
Cavia porcellus [22] = organism: Cavia porcellus; assay: Antagonist activity towards LTD4-induced contraction of isolated guinea pig; assay type: functional; procedure, shortened: as §3
Cavia porcellus [23] = assay: Antagonist activity was determined by the ability to inhibit of ovalbumin induced bronchospasm when administered perorally with respect to REV-5901 compound; assay type: functional; conditions: po; procedure, shortened: as §2
Cavia porcellus [24] = assay: Relative inhibitory potency against LTD4 (leukotriene D4) induced bronchospasm when administered perorally with respect to REV-5901 compound; assay type: functional
Cavia porcellus [25] = assay: Antagonist activity was determined by the ability to inhibit of LTD4 (leukotriene D4) induced bronchospasm when administered intraduodenally with respect to REV-5901 compound; assay type: functional; conditions: intraduodenal; procedure, shortened: as §1
Cavia porcellus [26] = organism: Cavia porcellus; assay: relative potency antagonist on LTD4-induced contraction of isolated guinea pig trachea; assay type: functional; procedure, shortened: as §3
Cavia porcellus [27] = assay: Antagonist activity was determined by the ability to inhibit of LTD4 (leukotriene D4) induced bronchospasm when administered perorally with respect to REV-5901 compound; assay type: functional; conditions: po; procedure, shortened: as §2
Cavia porcellus [28] = assay: Relative inhibitory potency against LTD4 (leukotriene D4) induced bronchospasm when administered intraduodenally with respect to REV-5901 compound; assay type: functional
Cavia porcellus [29] = assay: Antagonist activity was determined by the ability to inhibit of ovalbumin induced bronchospasm when administered intraduodenally with respect to REV-5901 compound; assay type: functional; conditions: intraduodenal; procedure, shortened: as §1
Cavia porcellus [30] = assay: Relative inhibitory potency against ovalbumin induced bronchospasm when administered perorally with respect to LY-171,883 compound
Cavia porcellus [31] = assay: Inhibition of LTD4 (leukotriene) induced bronchospasm in the guinea pig when administered intraduodenally (50 mg/kg) NA means not active; assay type: functional, organism-based; procedure, shortened: as §1
Cavia porcellus [32] = assay: Inhibition of LTD4 (leukotriene) induced bronchospasm in the guinea pig when administered perorally (50 mg/kg); NA means not active; assay type: functional, organism-based; procedure, shortened: as §2
Cavia porcellus [33] = assay: Relative inhibitory potency against ovalbumin induced bronchospasm when administered perorally with respect to LY-171883 compound; assay type: functional
Cavia porcellus [34] = assay: Antagonist activity was determined by the ability to inhibit of ovalbumin induced bronchospasm when administered perorally with respect to LY-171883 compound; assay type: functional; conditions: po; procedure, shortened: as §2
Cavia porcellus [35] = assay: Antagonist activity was determined by the ability to inhibit of LTD4 (leukotriene D4) induced bronchospasm when administered intraduodenally with respect to LY-171883 compound; assay type: functional; conditions: intraduodenal; procedure, shortened: as §1
Cavia porcellus [36] = assay: Antagonist activity was determined by the ability to inhibit of ovalbumin induced bronchospasm when administered intraduodenally with respect to LY-171883 compound; assay type: functional; conditions: intraduodenal; procedure, shortened: as §1
Cavia porcellus [37] = assay: Antagonist activity was determined by the ability to inhibit of LTD4 (leukotriene D4) induced bronchospasm when administered perorally with respect to LY-171883 compound; assay type: functional; conditions: po; procedure, shortened: as §2
Cavia porcellus [38] = assay: Relative inhibitory potency against ovalbumin induced bronchospasm when administered intraduodenally with respect to LY-171883 compound; assay type: functional
Cavia porcellus [39] = assay: Relative inhibitory potency against LTD4 (leukotriene D4) induced bronchospasm when administered perorally with respect to LY-171883 compound; assay type: functional
Cavia porcellus [40] = assay: Relative inhibitory potency against LTD4 (leukotriene D4) induced bronchospasm when administered intraduodenally with respect to LY-171883 compound; assay type: functional

Sequence of Cysteinyl leukotriene receptor (Homo sapiens) (Q9NS75 whole entry, looked up): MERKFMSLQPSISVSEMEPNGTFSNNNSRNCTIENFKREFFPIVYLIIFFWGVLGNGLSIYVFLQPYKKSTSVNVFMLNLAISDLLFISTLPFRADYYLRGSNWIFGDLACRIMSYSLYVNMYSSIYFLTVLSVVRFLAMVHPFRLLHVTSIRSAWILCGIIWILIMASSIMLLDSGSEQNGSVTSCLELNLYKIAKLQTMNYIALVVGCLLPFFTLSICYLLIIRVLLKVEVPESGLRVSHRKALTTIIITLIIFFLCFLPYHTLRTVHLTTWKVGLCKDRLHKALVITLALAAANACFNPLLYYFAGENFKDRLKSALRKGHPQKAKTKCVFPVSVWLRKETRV
Sequence of Cysteinyl leukotriene receptor (Homo sapiens) (Q9Y271 whole entry, looked up): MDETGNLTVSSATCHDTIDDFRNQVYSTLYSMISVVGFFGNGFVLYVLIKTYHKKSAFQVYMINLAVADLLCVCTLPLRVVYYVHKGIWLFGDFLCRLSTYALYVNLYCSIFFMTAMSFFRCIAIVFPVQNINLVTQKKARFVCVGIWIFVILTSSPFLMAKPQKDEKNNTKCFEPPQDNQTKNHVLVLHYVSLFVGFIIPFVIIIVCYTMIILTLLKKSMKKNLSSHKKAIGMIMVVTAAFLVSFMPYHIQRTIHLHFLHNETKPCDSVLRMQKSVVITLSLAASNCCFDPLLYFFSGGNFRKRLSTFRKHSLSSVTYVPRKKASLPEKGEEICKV

## CN1CC(c2cccc(OCc3ccc4ccccc4n3)c2)OC1=S (stereo not drawn)
Cavia porcellus [1]
  inhibition: inactive

## C#CCN(C)C[C@H](O)c1cccc(OCc2ccc3ccccc3n2)c1
Cavia porcellus [2]
  inhibition: 41%

## CN(C[C@H](O)c1cccc(OCc2ccc3ccccc3n2)c1)C(=O)N(c1ccccc1)c1ccccc1
Cavia porcellus [3]
  inhibition: 21%

## CCOC(=O)N(C)C[C@H](O)c1cccc(OCc2ccc3ccccc3n2)c1
[4]
  inhibition: 20%
Cavia porcellus [3]
  inhibition: 71%

## CCN(CC)C(=O)N(CC)C[C@H](O)c1cccc(OCc2ccc3ccccc3n2)c1
Cavia porcellus [3]
  inhibition: 34%

## CNC(=O)N(C)CC(O)c1cccc(OCc2ccc3ccccc3n2)c1 (stereo not drawn)
Cavia porcellus [5]
  pInhibition: 92%
Cavia porcellus [6]
  inhibition in vivo at 25 mg/kg: 95%

## CCNC(=O)N(C)CC(O)c1cccc(OCc2ccc3ccccc3n2)c1 (stereo not drawn)
Cavia porcellus [7]
  inhibition: inactive
Cavia porcellus [3]
  inhibition: 82%
Cavia porcellus [8]
  Inhibition: 46%

## O=C(NCC(O)c1cccc(OCc2ccc3ccccc3n2)c1)c1ccccn1 (stereo not drawn)
Cavia porcellus [2]
  inhibition: 20%

## CN(C)S(=O)(=O)N(C)C[C@H](O)c1cccc(OCc2ccc3ccccc3n2)c1
Cavia porcellus [9]
  inhibition: 33%
Cavia porcellus [10]
  inhibition: inactive
Cavia porcellus [3]
  inhibition: 56%

## CCN(CC)C(=O)N(C)C[C@H](O)c1cccc(OCc2nc3ccccc3n2C)c1
[4]
  inhibition: 84%
Cavia porcellus [11]
  inhibition: inactive
Cavia porcellus [9]
  inhibition: 38%
Cavia porcellus [3]
  inhibition: 77%

## CN1C[C@@H](c2cccc(OCc3ccc4ccccc4n3)c2)OC1=O
Cavia porcellus [12]
  ED50: 95 mg/kg
[4]
  inhibition: 56%
[13]
  IC50: > 100 µM
Cavia porcellus [14]
  ED50: 36 mg/kg
Cavia porcellus [15]
  ED50: 42 mg/kg
Cavia porcellus [16]
  ED50: 12 mg/kg
Cavia porcellus [9]
  inhibition: 56%
Cavia porcellus [17]
  Potency: 2.5
Cavia porcellus [18]
  Potency: 2
Cavia porcellus [19]
  Potency: 3
Cavia porcellus [20]
  Potency: 2.2
Cavia porcellus [21]
  Potency: 1.1
Cavia porcellus [22]
  pkb: 6.09
Cavia porcellus [3]
  inhibition: 91%
Cavia porcellus [8]
  Inhibition: 56%

## CCOC(=O)NCC(O)c1cccc(OCc2ccc3ccccc3n2)c1 (stereo not drawn)
Cavia porcellus [2]
  inhibition: 36%

## CCCCCC(O)c1cccc(OCc2ccc3ccccc3n2)c1 (stereo not drawn) [REV-5901]
Cavia porcellus [23]
  ED50: 87 mg/kg
Cavia porcellus [24]
  Potency: 1.6
Cavia porcellus [25]
  ED50: 51 mg/kg
Cavia porcellus [26]
  Potency: 8
Cavia porcellus [27]
  ED50: 52 mg/kg
Cavia porcellus [28]
  Potency: 8.5
Cavia porcellus [29]
  ED50: 47 mg/kg
Cavia porcellus [22]
  pkb: 5.64
Cavia porcellus [30]
  Potency: 2.3

## CN(C[C@H](O)c1cccc(OCc2ccc3ccccc3n2)c1)C(=O)c1ccncc1
Cavia porcellus [3]
  inhibition: 31%

## O=C1NCC(c2cccc(OCc3ccc4ccccc4n3)c2)O1 (stereo not drawn)
Cavia porcellus [2]
  inhibition: 66%

## CN1CC(c2cccc(OCc3nc4ccccc4s3)c2)OC1=O (stereo not drawn)
Cavia porcellus [31]
  inhibition: inactive

## CCNC(=O)O[C@@H](CN(C)C(=O)N(CC)CC)c1cccc(OCc2ccc3ccccc3n2)c1
[4]
  inhibition: 80%
Cavia porcellus [32]
  inhibition: inactive
Cavia porcellus [3]
  inhibition: 54%

## c1ccc(C2=NCC(c3cccc(OCc4ccc5ccccc5n4)c3)O2)nc1 (stereo not drawn)
Cavia porcellus [6]
  inhibition in vivo at 25 mg/kg: 87%
Cavia porcellus [3]
  inhibition: 92%

## CCOC(=O)CC(=O)NCC(O)c1cccc(OCc2ccc3ccccc3n2)c1 (stereo not drawn)
Cavia porcellus [2]
  inhibition: 25%

## CCCc1c(OCCCCc2nnn[nH]2)ccc(C(C)=O)c1O [TOMELUKAST]
Cavia porcellus [33]
  Potency: 1
Cavia porcellus [26]
  Potency: 1
Cavia porcellus [34]
  ED50: 38 mg/kg
Cavia porcellus [35]
  ED50: 6 mg/kg
Cavia porcellus [36]
  ED50: 19 mg/kg
Cavia porcellus [22]
  pkb: 6.55
Cavia porcellus [37]
  ED50: 32 mg/kg
Cavia porcellus [38]
  Potency: 1
Cavia porcellus [39]
  Potency: 1
Cavia porcellus [40]
  Potency: 1
